Results from ChEMBL document CHEMBL4373727, “Thienopyrimidinone Derivatives That Inhibit Bacterial tRNA (Guanine37-N1)-Methyltransferase (TrmD) by Restructuring the Active Site with a Tyrosine-Flipping Mechanism” (J Med Chem, 2019).

How the values were obtained:
[1] = target: T1, tRNA (guanine-N(1)-)-methyltransferase (Staphylococcus aureus (strain NCTC 8325 / PS 47), UniProt Q2FZ43); assay: Binding affinity to full length Staphylococcus aureus tRNA (guanine(37)-N1)-methyltransferase expressed in Escherichia coli BL21 (DE3) by surface plasmon resonance assay
T1 sequence (Q2FZ43 whole entry): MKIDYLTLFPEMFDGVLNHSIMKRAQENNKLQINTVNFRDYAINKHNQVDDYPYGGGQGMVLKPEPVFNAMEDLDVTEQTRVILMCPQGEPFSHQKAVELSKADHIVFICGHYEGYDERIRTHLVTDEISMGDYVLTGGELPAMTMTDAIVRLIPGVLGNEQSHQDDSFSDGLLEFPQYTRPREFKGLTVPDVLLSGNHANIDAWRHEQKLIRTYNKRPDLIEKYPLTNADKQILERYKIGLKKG
Summary of the method: (§1)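 SPR at 25 °C. His-tagged TrmD (50 μg/mL) captured on an anti-His antibody surface (about 2200 RU), with a blank reference cell. Buffer: 50 mM Tris-HCl pH 8, 150 mM NaCl, 1 mM MgCl2, 1 mM DTT, 0.05% Tween-20. Analyte in 2-fold dilutions, injected lowest to highest at 30 μL/min, 30 s contact, 240 s dissociation. KD from steady-state affinity fit.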

[2] = target: T2, tRNA (guanine-N(1)-)-methyltransferase (Pseudomonas aeruginosa (strain ATCC 15692 / DSM 22644 / CIP 104116 / JCM14847 / LMG 12228 / 1C / PRS 101 / PAO1)) (UniProt Q9HXQ1); assay: Binding affinity to Pseudomonas aeruginosa tRNA (guanine(37)-N1)-methyltransferase (Leu5 to Asp25 residues) expressed in Escherichia coli BL21 (DE3) Rosetta T1R cells assessed as dissociation rate constant by surface plasmon resonance assay; summary of the method: as §1
T2 sequence (whole entry): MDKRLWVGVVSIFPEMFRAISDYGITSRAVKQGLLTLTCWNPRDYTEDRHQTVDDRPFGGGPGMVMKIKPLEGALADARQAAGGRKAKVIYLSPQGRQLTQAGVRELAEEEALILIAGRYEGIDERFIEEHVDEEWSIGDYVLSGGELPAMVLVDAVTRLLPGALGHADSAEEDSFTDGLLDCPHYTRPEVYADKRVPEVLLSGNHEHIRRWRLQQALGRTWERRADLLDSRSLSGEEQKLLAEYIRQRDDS

[3] = target: T2, tRNA (guanine-N(1)-)-methyltransferase (Pseudomonas aeruginosa (strain ATCC 15692 / DSM 22644 / CIP 104116 / JCM14847 / LMG 12228 / 1C / PRS 101 / PAO1)); assay: Binding affinity to Pseudomonas aeruginosa tRNA (guanine(37)-N1)-methyltransferase (Leu5 to Asp25 residues) expressed in Escherichia coli BL21 (DE3) Rosetta T1R cells assessed as thermal stabilization of protein by measuring change in melting temperature at 2 mM by SYPRO orange based thermal shift assay
Summary of the method: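 Thermal shift: 4 μM TrmD with 5× SYPRO Orange and ligand in 50 mM Tris-HCl pH 8, 150 mM NaCl, 1 mM MgCl2, 1 mM DTT, 0.05% Tween-20. Buffer-only control. Heated from 25 to 95 °C in a real-time PCR instrument, and Tm taken as the unfolding midpoint. Ligand levels: SAH 2 mM, inhibitors 0.1 mM.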

[4] = target: T3, tRNA (guanine-N(1)-)-methyltransferase (Mycobacterium tuberculosis (strain ATCC 25618 / H37Rv)) (UniProt P9WFY7); assay: Binding affinity to full length Mycobacterium tuberculosis tRNA (guanine(37)-N1)-methyltransferase expressed in Escherichia coli BL21 (DE3) assessed as association rate constant by surface plasmon resonance assay; summary of the method: as §1
T3 sequence (whole entry): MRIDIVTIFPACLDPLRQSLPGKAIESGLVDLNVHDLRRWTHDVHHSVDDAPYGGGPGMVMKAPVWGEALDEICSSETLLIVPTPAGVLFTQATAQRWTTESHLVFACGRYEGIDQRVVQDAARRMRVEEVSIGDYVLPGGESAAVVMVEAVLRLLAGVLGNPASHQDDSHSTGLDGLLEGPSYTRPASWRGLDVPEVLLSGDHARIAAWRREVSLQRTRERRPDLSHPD

[5] = target: T4, tRNA (guanine-N(1)-)-methyltransferase (Staphylococcus aureus (strain NCTC 8325 / PS 47)) (UniProt Q2FZ43); assay: Binding affinity to full length Staphylococcus aureus tRNA (guanine(37)-N1)-methyltransferase expressed in Escherichia coli BL21 (DE3) assessed as association rate constant by surface plasmon resonance assay; summary of the method: as §1
T4 sequence (whole entry): T1 sequence (Q2FZ43 whole entry)

[6] = target: T4, tRNA (guanine-N(1)-)-methyltransferase (Staphylococcus aureus (strain NCTC 8325 / PS 47)); assay: Binding affinity to full length Staphylococcus aureus tRNA (guanine(37)-N1)-methyltransferase expressed in Escherichia coli BL21 (DE3) assessed as dissociation rate constant by surface plasmon resonance assay; summary of the method: as §1
[7] = target: T2, tRNA (guanine-N(1)-)-methyltransferase (Pseudomonas aeruginosa (strain ATCC 15692 / DSM 22644 / CIP 104116 / JCM14847 / LMG 12228 / 1C / PRS 101 / PAO1)); assay: Binding affinity to Pseudomonas aeruginosa tRNA (guanine(37)-N1)-methyltransferase (Leu5 to Asp25 residues) expressed in Escherichia coli BL21 (DE3) Rosetta T1R cells assessed as association rate constant by surface plasmon resonance assay; summary of the method: as §1
[8] = target: T5, tRNA (guanine-N(1)-)-methyltransferase (Pseudomonas aeruginosa (strain ATCC 15692 / DSM 22644 / CIP 104116 / JCM14847 / LMG 12228 / 1C / PRS 101 / PAO1), UniProt Q9HXQ1); assay: Binding affinity to Pseudomonas aeruginosa tRNA (guanine(37)-N1)-methyltransferase (Leu5 to Asp25 residues) expressed in Escherichia coli BL21 (DE3) Rosetta T1R cells by surface plasmon resonance assay; summary of the method: as §1
T5 sequence (Q9HXQ1 whole entry): T2 sequence (whole entry)

[9] = target: T6, tRNA (guanine-N(1)-)-methyltransferase (Mycobacterium tuberculosis (strain ATCC 25618 / H37Rv), UniProt P9WFY7); assay: Binding affinity to full length Mycobacterium tuberculosis tRNA (guanine(37)-N1)-methyltransferase expressed in Escherichia coli BL21 (DE3) by surface plasmon resonance assay; summary of the method: as §1
T6 sequence (P9WFY7 whole entry): T3 sequence (whole entry)

[10] = target: T3, tRNA (guanine-N(1)-)-methyltransferase (Mycobacterium tuberculosis (strain ATCC 25618 / H37Rv)); assay: Binding affinity to full length Mycobacterium tuberculosis tRNA (guanine(37)-N1)-methyltransferase expressed in Escherichia coli BL21 (DE3) assessed as dissociation rate constant by surface plasmon resonance assay; summary of the method: as §1

Nc1ncnc2c1ncn2[C@@H]1O[C@H](CSCC[C@H](N)C(=O)O)[C@@H](O)[C@H]1O [S-ADENOSYLHOMOCYSTEINE]
Kd [1]: 3.3 µM
Kdiss [2]: 0.326 s⁻¹
ΔTm [3]: 4 to 29 °C
Ka [4]: 7700 M⁻¹ s⁻¹
Ka [5]: 279000 M⁻¹ s⁻¹
Kdiss [6]: 0.92 s⁻¹
Ka [7]: 55500 M⁻¹ s⁻¹
Kd [8]: 5.9 µM
Kd [9]: 10.1 µM
Kdiss [10]: 0.0775 s⁻¹
